Converted amounts (≈) assume the structure as drawn. Blank lines part the entries; values can stand above or below the molecule they belong to. The source made the active and inactive calls. The calls are words filed in the database; no cut-off is given here.
Legend:
[1] = Cytotoxicity against human SGC7901 cells after 48 hrs by MTT assay; assay type: functional, cell-based; conditions: SGC-7901, 48 h
Summary of the method: (§1)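 Cells seeded at 10⁴ per well in DMEM with 10% FBS and grown overnight. Compound at a range of concentrations for 48 h, in triplicate. MTT (5 mg mL⁻¹ stock) added for the last 4 h, formazan dissolved in DMSO, absorbance read at 570 nm. Percent inhibition used to derive IC50. Values are mean ± SEM of at least three independent experiments.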

[2] = Cytotoxicity against human PANC1 cells after 48 hrs by MTT assay; assay type: functional, cell-based; conditions: PANC-1, 48 h; summary of the method: as §1
[3] = Cytotoxicity against human H460 cells after 48 hrs by MTT assay; assay type: functional, cell-based; conditions: NCI-H460, 48 h; summary of the method: as §1
EJ = assay: Cytotoxicity against human EJ cells after 48 hrs by MTT assay; assay type: functional, cell-based; summary of the method: as §1
MCF7 = assay: Cytotoxicity against human MCF7 cells after 48 hrs by MTT assay; assay type: functional, cell-based; conditions: MCF7, 48 h; summary of the method: as §1
SK-OV-3 = assay: Cytotoxicity against human SKOV3 cells after 48 hrs by MTT assay; assay type: functional, cell-based; conditions: SK-OV-3, 48 h; summary of the method: as §1
SMMC-7721 [4] = assay: Cytotoxicity against human SMMC7721 cells after 48 hrs by MTT assay; assay type: functional, cell-based; conditions: SMMC-7721, 48 h; summary of the method: as §1
SMMC-7721 [5] = assay: Induction of apoptosis in human SMMC7721 cells assessed as necrotic cells at 12 uM after 48 hrs by annexin V-FITC/propidium iodide staining-based flow cytometry (reference value: 0.77%); assay type: functional
SMMC-7721 [6] = assay: Induction of apoptosis in human SMMC7721 cells assessed as early apoptotic cells at 6 uM after 48 hrs by annexin V-FITC/propidium iodide staining-based flow cytometry (reference value: 3.87%); assay type: functional
SMMC-7721 [7] = assay: Induction of apoptosis in human SMMC7721 cells assessed as viable cells at 6 uM after 48 hrs by annexin V-FITC/propidium iodide staining-based flow cytometry (reference value: 93.81%); assay type: functional; conditions: SMMC-7721, 48 h, read-out: Activity
[8] = Aqueous solubility of the compound in 10% PEG400 aqueous solution after 24 hrs by HPLC analysis; assay type: physicochemical
Summary of the method: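 Roughly 20.0 mg of solid in 5 mL of 10% PEG400 in water. Sonicated 10 min, then stirred 24 h at 25 °C in a water bath. Centrifuged 10 min at 10,000 rpm and the supernatant passed through a microporous membrane. Concentration measured by HPLC against a standard curve.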

SMMC-7721 [9] = assay: Inhibition of Ras in human SMMC7721 cells assessed as reduction in phosphorylated ERK2 level at 12 uM after 8 hrs by immunoblotting analysis; assay type: cell-based
Summary of the method: (§2)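 SMMC-7721 cells at 1.5 × 10⁵/mL treated with 3.0, 6.0 or 12 µmol/L compound or vehicle for 8 h. Cells lysed, 50 µg protein per lane run on 12% SDS–PAGE gels. Blots probed for total and phospho-ERK1/2 (Thr202/Tyr204), total and phospho-Akt (Ser473), and β-actin. Densitometry relative to β-actin. Means ± SEM of three experiments.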

SMMC-7721 [10] = assay: Induction of apoptosis in human SMMC7721 cells assessed as early apoptotic cells at 3 uM after 48 hrs by annexin V-FITC/propidium iodide staining-based flow cytometry (reference value: 3.87%); assay type: functional
SMMC-7721 [11] = assay: Induction of apoptosis in human SMMC7721 cells assessed as late apoptotic cells at 6 uM after 48 hrs by annexin V-FITC/propidium iodide staining-based flow cytometry (reference value: 1.55%); assay type: functional
SMMC-7721 [12] = assay: Induction of apoptosis in human SMMC7721 cells assessed as early apoptotic cells at 12 uM after 48 hrs by annexin V-FITC/propidium iodide staining-based flow cytometry (reference value: 3.87%); assay type: functional
SMMC-7721 [13] = assay: Induction of apoptosis in human SMMC7721 cells assessed as viable cells at 12 uM after 48 hrs by annexin V-FITC/propidium iodide staining-based flow cytometry (reference value: 93.81%); assay type: functional; conditions: SMMC-7721, 48 h, read-out: Activity
SMMC-7721 [14] = assay: Induction of apoptosis in human SMMC7721 cells after 48 hrs by annexin V-FITC/propidium iodide staining-based flow cytometry; assay type: functional, cell-based
SMMC-7721 [15] = assay: Inhibition of Ras in human SMMC7721 cells assessed as reduction in phosphorylated ERK1 level at 12 uM after 8 hrs by immunoblotting analysis; assay type: cell-based; summary of the method: as §2
SMMC-7721 [16] = assay: Inhibition of Ras in human SMMC7721 cells assessed as reduction in phosphorylated Akt level at 12 uM after 8 hrs by immunoblotting analysis; assay type: cell-based; summary of the method: as §2
SMMC-7721 [17] = assay: Induction of apoptosis in human SMMC7721 cells assessed as increase in caspase-3 level after 48 hrs by Western blotting analysis; assay type: functional, cell-based
Summary of the method: (§3)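 SMMC-7721 cells treated with or without compound at several concentrations for 48 h. Lysates immunoblotted for Bax, Bcl-2 and caspase-3, with β-actin as loading control. Band levels relative to β-actin quantified by densitometric scanning. Means ± SEM from three separate experiments.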

SMMC-7721 [18] = assay: Induction of apoptosis in human SMMC7721 cells assessed as viable cells at 3 uM after 48 hrs by annexin V-FITC/propidium iodide staining-based flow cytometry (reference value: 93.81%); assay type: functional; conditions: SMMC-7721, 48 h, read-out: Activity
SMMC-7721 [19] = assay: Inhibition of Ras in human SMMC7721 cells assessed as reduction in phosphorylated ERK2 level after 8 hrs by immunoblotting analysis; assay type: cell-based; summary of the method: as §2
SMMC-7721 [20] = assay: Induction of apoptosis in human SMMC7721 cells assessed as necrotic cells at 6 uM after 48 hrs by annexin V-FITC/propidium iodide staining-based flow cytometry (reference value: 0.77%); assay type: functional
SMMC-7721 [21] = assay: Induction of apoptosis in human SMMC7721 cells assessed as necrotic cells at 3 uM after 48 hrs by annexin V-FITC/propidium iodide staining-based flow cytometry (reference value: 0.77%); assay type: functional
SMMC-7721 [22] = assay: Inhibition of Ras in human SMMC7721 cells assessed as reduction in phosphorylated ERK1 level after 8 hrs by immunoblotting analysis; assay type: cell-based; summary of the method: as §2
SMMC-7721 [23] = assay: Induction of apoptosis in human SMMC7721 cells assessed as late apoptotic cells at 12 uM after 48 hrs by annexin V-FITC/propidium iodide staining-based flow cytometry (reference value: 1.55%); assay type: functional
SMMC-7721 [24] = assay: Induction of apoptosis in human SMMC7721 cells assessed as reduction in Bcl2 level after 48 hrs by Western blotting analysis; assay type: functional, cell-based
SMMC-7721 [25] = assay: Induction of apoptosis in human SMMC7721 cells assessed as increase in Bax level after 48 hrs by Western blotting analysis; assay type: functional, cell-based; summary of the method: as §3
SMMC-7721 [26] = assay: Induction of apoptosis in human SMMC7721 cells assessed as late apoptotic cells at 3 uM after 48 hrs by annexin V-FITC/propidium iodide staining-based flow cytometry (reference value: 1.55%); assay type: functional
SMMC-7721 [27] = assay: Inhibition of Ras in human SMMC7721 cells assessed as reduction in phosphorylated Akt level after 8 hrs by immunoblotting analysis; assay type: cell-based; summary of the method: as §2
[28] = Lipophilicity, log P of the compound in 10% PEG400 aqueous solution; assay type: physicochemical

SMILES: CC(C)=CCC/C(C)=C/CC/C(C)=C/CSc1ccccc1C(=O)NCCCNC(=O)c1ccccc1SC/C=C(\C)CC/C=C(\C)CCC=C(C)C
IC50 [1]: > 50 µM
IC50 [2]: > 50 µM
IC50 [3]: > 50 µM
IC50 (EJ): > 50 µM
IC50 (MCF7): > 50 µM
IC50 (SK-OV-3): > 50 µM
IC50 (SMMC-7721 [4]): > 50 µM

SMILES: CC(C)=CCC/C(C)=C/CC/C(C)=C/CSc1ccccc1C(=O)N1CCN(C(=O)c2ccccc2SC/C=C(\C)CC/C=C(\C)CCC=C(C)C)CC1
IC50 [1]: > 50 µM
IC50 [2]: > 50 µM
IC50 [3]: > 50 µM
IC50 (EJ): > 50 µM
IC50 (MCF7): > 50 µM
IC50 (SK-OV-3): > 50 µM
IC50 (SMMC-7721 [4]): > 50 µM

SMILES: CC(C)=CCC/C(C)=C/CC/C(C)=C/CSc1ccccc1C(=O)N1CCNCC1
IC50 [1]: 25.7 µM
IC50 [2]: 22.5 µM
IC50 [3]: 26.3 µM
IC50 (EJ): 27.5 µM
IC50 (MCF7): 34.1 µM
IC50 (SK-OV-3): > 50 µM
IC50 (SMMC-7721 [4]): 32.4 µM

solubility at 24 h [8]: 23800 µg/mL (≈ 53.4 mM)
logP [28]: 4.85
SMILES: CC(C)=CCC/C(C)=C/CC/C(C)=C/CSc1ccccc1C(=O)NCCOCCN
Activity (SMMC-7721 [5]): 0.21%
IC50 [1]: 7.63 µM
IC50 [2]: 3.78 µM
Activity (SMMC-7721 [6]): 29.84%
viability at 6 µM (SMMC-7721 [7]): 49.4%
Activity (SMMC-7721 [9]): Active
Activity (SMMC-7721 [10]): 10.9%
Activity (SMMC-7721 [11]): 18.68%
Activity (SMMC-7721 [12]): 59.67%
viability at 12 µM (SMMC-7721 [13]): 15.3%
Activity (SMMC-7721 [14]): Dose-dependent effect
IC50 [3]: 6.89 µM
Activity (SMMC-7721 [15]): Active
IC50 (EJ): 6.13 µM
Activity (SMMC-7721 [16]): Active
Activity (SMMC-7721 [17]): Dose-dependent effect
viability at 3 µM (SMMC-7721 [18]): 84%
Activity (SMMC-7721 [19]): Dose-dependent effect
IC50 (MCF7): 7.29 µM
Activity (SMMC-7721 [20]): 2.07%
Activity (SMMC-7721 [21]): 0.24%
Activity (SMMC-7721 [22]): Dose-dependent effect
Activity (SMMC-7721 [23]): 24.84%
Activity (SMMC-7721 [24]): Dose-dependent effect
Activity (SMMC-7721 [25]): Dose-dependent effect
Activity (SMMC-7721 [26]): 4.85%
IC50 (SK-OV-3): 6.83 µM
Activity (SMMC-7721 [27]): Dose-dependent effect
IC50 (SMMC-7721 [4]): 5.71 µM

SMILES: CC(C)=CCC/C(C)=C/CC/C(C)=C/CSc1ccccc1C(=O)NCCNC(=O)c1ccccc1SC/C=C(\C)CC/C=C(\C)CCC=C(C)C
IC50 [1]: > 50 µM
IC50 [2]: > 50 µM
IC50 [3]: > 50 µM
IC50 (EJ): > 50 µM
IC50 (MCF7): > 50 µM
IC50 (SK-OV-3): > 50 µM
IC50 (SMMC-7721 [4]): > 50 µM

solubility at 24 h [8]: < 10 µg/mL
SMILES: CC(C)=CCC/C(C)=C/CC/C(C)=C/CSc1ccccc1C(=O)NCCCCCNC(=O)c1ccccc1SC/C=C(\C)CC/C=C(\C)CCC=C(C)C
IC50 [1]: > 50 µM
IC50 [2]: > 50 µM
IC50 [3]: 47.1 µM
IC50 (EJ): 39.5 µM
IC50 (MCF7): > 50 µM
IC50 (SK-OV-3): 41.9 µM
IC50 (SMMC-7721 [4]): 36.2 µM

solubility at 24 h [8]: 3650 µg/mL (≈ 10.2 mM)
logP [28]: 6.32
SMILES: CC(C)=CCC/C(C)=C/CC/C(C)=C/CSc1ccccc1C(=O)O [SALIRASIB]
Activity (SMMC-7721 [5]): 0.21%
IC50 [1]: 41.3 µM
IC50 [2]: 53.6 µM
Activity (SMMC-7721 [9]): Active
Activity (SMMC-7721 [12]): 13.49%
viability at 12 µM (SMMC-7721 [13]): 80.4%
IC50 [3]: 49.2 µM
Activity (SMMC-7721 [15]): Active
IC50 (EJ): 47.6 µM
Activity (SMMC-7721 [16]): Active
IC50 (MCF7): 49.1 µM
Activity (SMMC-7721 [23]): 5.87%
IC50 (SK-OV-3): 51.2 µM
IC50 (SMMC-7721 [4]): 69.7 µM

SMILES: CC(C)=CCC/C(C)=C/CC/C(C)=C/CSc1ccccc1C(=O)NCCCCCCNC(=O)c1ccccc1SC/C=C(\C)CC/C=C(\C)CCC=C(C)C
IC50 [1]: > 50 µM
IC50 [2]: > 50 µM
IC50 [3]: > 50 µM
IC50 (EJ): 43.9 µM
IC50 (MCF7): 40.6 µM
IC50 (SK-OV-3): > 50 µM
IC50 (SMMC-7721 [4]): > 50 µM

Reference: ChEMBL document CHEMBL3102776, “Synthesis and biological evaluation of farnesylthiosalicylamides as potential anti-tumor agents” (Bioorg Med Chem, 2014)
